Measured values published in PubChem BioAssay AID493235 (Broad Institute, 2011).
Where “and” joins values, the source holds several entries; their conditions need not be identical. Equal entries are not always repeated. Inconclusive results are not listed. Calls of active or inactive are those of the source.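 How the source made its calls: active means fitted dose curve passes 500% activation at or below the top valid tested dose; inconclusive means no clear call, values can overlap the other calls; inactive means the rest, opposite-direction activity included.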

Test system: not listed separately
Assay: activation of hypoxia-responsive element reporter – cell-based, U2OS, luminescence, dry powder, set 7, dose response (AID 493235)
Details: U2OS HRE-luciferase reporter, luminescence; at 38 µM (top of the series)
Method in brief: (§1)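 Test system – human U2OS osteosarcoma cells stably expressing 3×HRE-driven luciferase reporter · Quantity – 6,000 cells/well · Medium – DMEM without phenol red, with 10% fetal bovine serum · Compound – 8 concentrations, 3-fold steps · Times – cells grown 24 h before dosing, compound exposure 24 h at 37 °C · Detection – luminescence with Steady-Glo luciferase reagent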

Row | Structure (SMILES) | activation
1 | Cc1ccc(NC(=O)c2cc(-c3ccccc3)on2)cn1 | -7.72% (inactive)
2 | O=C(c1cc(-c2ccccc2)on1)N1CCN(c2ccncc2)CC1 | -14.8% (inactive)
3 | Cc1cccc(NC(=O)c2cc(-c3ccccc3)on2)n1 | 29.2% (inactive)
4 | O=C(Nc1ncc(-c2ccccc2)o1)c1cc(-c2ccccc2)on1 | 14.8% (inactive)
5 | N#CC1(c2ccccc2)CCN(Cc2ccc(O)c3ncccc23)CC1 | 368% (inactive)
6 | CN(C)CCNC(=O)c1cc(-c2ccccc2)on1 | 29.6% (inactive)
7 | O=C(c1cc(-c2ccccc2)on1)N1CCC(N2CCCC2)CC1 | 5.02% (inactive)
8 | O=C(NC1CCc2ccccc2C1)c1cc(-c2ccccc2)on1 (stereo unspecified) | 5.28% (inactive)
9 | O=C(Nc1cnc2ccccc2c1)c1cc(-c2ccccc2)on1 | 28.8% (inactive)
10 | O=C(Nc1cn2ccccc2n1)c1cc(-c2ccccc2)on1 | 31.3% (inactive)
11 | O=C(NCCCO)c1cc(-c2ccccc2)on1 | 400% (inactive)
12 | Cn1c(-c2ccccc2)cnc1NC(=O)c1cc(-c2ccccc2)on1 | 9.12% (inactive)
13 | Cc1ccccc1CNC(=O)c1cc(-c2ccccc2)on1 | 22.9% (inactive)
14 | CC(C)(C)OC(=O)N1CCN(Cc2ccc(O)c3ncccc23)CC1 | 271% (inactive)
15 | O=C(Nc1ccc2ccccc2n1)c1cc(-c2ccccc2)on1 | 12.3% (inactive)
16 | O=C(Nc1nc(-c2ccccc2)cs1)c1cc(-c2ccccc2)on1 | -17.1% (inactive)
17 | O=C(Nc1nc2ccccc2s1)c1cc(-c2ccccc2)on1 | 4.65% (inactive)
18 | OCC1CCN(Cc2ccc(O)c3ncccc23)CC1 | 480% (inactive)
19 | CC1CN(Cc2ccc(O)c3ncccc23)CC(C)O1 (stereo unspecified) | 95.7% (inactive)
20 | O=C(Nc1ncc2ccccc2n1)c1cc(-c2ccccc2)on1 | 104% (inactive)
21 | O=C(Nc1nnc(-c2ccccc2)s1)c1cc(-c2ccccc2)on1 | -7.41% (inactive)
22 | Oc1ccc(CN2CCc3ccccc3C2)c2cccnc12 | 263% (inactive)
23 | O=C(NCc1ccccc1)c1cc(-c2ccccc2)on1 | 50.8% (inactive)
24 | O=C(c1cc(-c2ccccc2)on1)N1CCC(N2CCOCC2)CC1 | 8.48% (inactive)
25 | Cc1cccc(CNC(=O)c2cc(-c3ccccc3)on2)c1 | 1.59% (inactive)
26 | CN1CCN(C(=O)c2cc(-c3ccccc3)on2)CC1 | 2.48% (inactive)
27 | Cn1c(NC(=O)c2cc(-c3ccccc3)on2)nc2ccccc21 | -0.753% (inactive)

Test system: U2OS HRE-luciferase reporter, luminescence
Assay: as above
Details: not given
Method in brief: as §1

Row | Structure (SMILES) | AC500
28 | Oc1ccc(CN2CCC3CCCCC3C2)c2cccnc12 (stereo unspecified) | 11.1 µM
29 | C=CCNc1nc(-c2ccccn2)nnc1-c1ccccc1 | 9.45 µM
30 | COc1ccc(CNc2nc(-c3ccccn3)nnc2-c2ccccc2)cc1 | 2.59 µM
31 | Cc1ccc(Nc2nc(-c3ccccn3)nnc2-c2ccccc2)cn1 | 11.2 µM
32 | c1ccc(-c2cccc(CNc3nc(-c4ccccn4)nnc3-c3ccccc3)c2)cc1 | 3.39 µM
33 | Cn1c(-c2ccccc2)cnc1Nc1nc(-c2ccccn2)nnc1-c1ccccc1 | 9.16 µM
34 | O=C(NCCCN1CCOCC1)c1cc(-c2ccccc2)on1 | 11.3 µM
35 | Cc1cccc(CNc2nc(-c3ccccn3)nnc2-c2ccccc2)c1 | 4.08 µM
36 | c1ccc(-c2nnc(-c3ccccn3)nc2NCc2ccccn2)cc1 | 20.5 µM
37 | c1ccc(-c2nnc(-c3ccccn3)nc2NCC2CCCCC2)cc1 | 2.17 µM
38 | c1ccc(-c2ccc(CNc3nc(-c4ccccn4)nnc3-c3ccccc3)cc2)cc1 | 0.71 µM
39 | OCC1CCN(c2nc(-c3ccccn3)nnc2-c2ccccc2)CC1 | 21.7 µM
40 | Oc1ccc(CNC2Cc3ccccc3C2)c2cccnc12 | 28.6 µM
41 | COc1ccccc1N1CCN(Cc2ccc(O)c3ncccc23)CC1 | 26.5 µM
42 | Cc1ccc(CNc2nc(-c3ccccn3)nnc2-c2ccccc2)cc1C | 1.31 µM
43 | CC(C)(C)CCNc1nc(-c2ccccn2)nnc1-c1ccccc1 | 2.2 µM and 1.47 µM
44 | O=C(NCC1CC1)c1cc(-c2ccccc2)on1 | 10 µM
45 | c1ccc(CNc2nc(-c3ccccn3)nnc2-c2ccccc2)cc1 | 5.52 µM
46 | c1ccc(-c2cnc(Nc3nc(-c4ccccn4)nnc3-c3ccccc3)s2)cc1 | 6.49 µM
47 | c1ccc(-c2nnc(-c3ccccn3)nc2Nc2nc3ccccc3s2)cc1 | 5.89 µM
48 | Oc1ccc(CN2CCC(Cc3ccccc3)CC2)c2cccnc12 | 20.1 µM
49 | c1ccc(-c2nnc(-c3ccccn3)nc2Nc2cnc3ccccc3n2)cc1 | 6.2 µM
50 | c1ccc(CCNc2nc(-c3ccccn3)nnc2-c2ccccc2)cc1 | 2.81 µM
51 | CC(Nc1nc(-c2ccccn2)nnc1-c1ccccc1)c1ccccc1 (stereo unspecified) | 2.97 µM
52 | CC(C)(C)CCNC(=O)c1cc(-c2ccccc2)on1 | 35.8 µM
53 | c1ccc(-c2nnc(-c3ccccn3)nc2NCCN2CCOCC2)cc1 | 9.37 µM
54 | c1ccc(-c2nnc(Nc3nc(-c4ccccn4)nnc3-c3ccccc3)s2)cc1 | 2.99 µM

Row | Structure (SMILES) | AC500
55 | Cc1ccc(CNc2nc(-c3ccccn3)nnc2-c2ccccc2)cc1 | 4.35 µM
56 | C[C@@H](Nc1nc(-c2ccccn2)nnc1-c1ccccc1)c1ccccc1 | 3.92 µM
57 | CCCCNC(=O)c1cc(-c2ccccc2)on1 | 9.47 µM
58 | c1ccc(-c2csc(Nc3nc(-c4ccccn4)nnc3-c3ccccc3)n2)cc1 | 2.01 µM
59 | c1ccc(-c2nnc(-c3ccccn3)nc2NCCCN2CCOCC2)cc1 | 10.2 µM
60 | Clc1cccc(CNc2nc(-c3ccccn3)nnc2-c2ccccc2)c1 | 1.84 µM
61 | C[C@H](Nc1nc(-c2ccccn2)nnc1-c1ccccc1)C1CCCCC1 | 2.99 µM
62 | Oc1ccc(CN2CCc3ccccc3C2)c2cccnc12 | 3.21 µM
63 | c1ccc(-c2nnc(-c3ccccn3)nc2N2CCC(C3CCCCC3)C2)cc1 (stereo unspecified) | 4.37 µM
64 | c1ccc(-c2nnc(-c3ccccn3)nc2NCCc2ccccn2)cc1 | 10.3 µM
65 | OCCCNc1nc(-c2ccccn2)nnc1-c1ccccc1 | 16.8 µM
66 | C[C@@H](Nc1nc(-c2ccccn2)nnc1-c1ccccc1)C1CCCCC1 | 4.02 µM
67 | c1ccc(-c2nnc(-c3ccccn3)nc2N2CCN(c3ccncc3)CC2)cc1 | 9.6 µM
68 | Cc1cccc(Nc2nc(-c3ccccn3)nnc2-c2ccccc2)n1 | 10.7 µM
69 | O=C(NCCCn1ccnc1)c1cc(-c2ccccc2)on1 | 5.75 µM
70 | CN1CCN(c2nc(-c3ccccn3)nnc2-c2ccccc2)CC1 | 12.1 µM
71 | CC(C)(C)c1ccc(CNc2nc(-c3ccccn3)nnc2-c2ccccc2)cc1 | 1.33 µM
72 | c1ccc(-c2nnc(-c3ccccn3)nc2N2CCC(N3CCOCC3)CC2)cc1 | 4.84 µM
73 | O=C(NCCCCO)c1cc(-c2ccccc2)on1 | 2.82 µM
74 | c1ccc(-c2nnc(-c3ccccn3)nc2NCc2cccnc2)cc1 | 15.3 µM
75 | c1ccc(-c2nnc(-c3ccccn3)nc2NCC2CCOCC2)cc1 | 14.2 µM
76 | O=C(NCCN1CCOCC1)c1cc(-c2ccccc2)on1 | 14.2 µM
77 | c1ccc(-c2nnc(-c3ccccn3)nc2N2CCC(c3ccccc3)C2)cc1 (stereo unspecified) | 1.72 µM
78 | CN(C)c1nc(-c2ccccn2)nnc1-c1ccccc1 | 14.2 µM
79 | Cc1ccccc1CNc1nc(-c2ccccn2)nnc1-c1ccccc1 | 2.82 µM
80 | c1ccc(-c2nnc(-c3ccccn3)nc2NCC2CC2)cc1 | 8.75 µM
81 | COc1cccc(CNc2nc(-c3ccccn3)nnc2-c2ccccc2)c1 | 2.07 µM
